# Active and inactive are the calls of the source. The calls are words filed in the database; no cut-off is given here.
# How the values were obtained:
# [1] = system: P388; assay: Inhibitory activity in vivo against P388 leukemia cells in mice at a dose of 50 mg/kg upon intraperitoneal administration; type: functional, Mus musculus
# In short: (§1)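 Tumor source was ascites fluid implanted into BDF₁ mice. Tumor inoculation and drug dosing were both intraperitoneal, given once daily for 5 days (q1d × 5). Screening and data interpretation followed the general NCI protocol.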
# [2] = system: P388; assay: Inhibitory activity in vivo against P388 leukemia cells in mice at a dose of 100 mg/kg upon intraperitoneal administration; type: functional, Mus musculus; in short: as §1
# [3] = system: Mus musculus; assay: Compound was evaluated for inhibitory activity in vivo against P388 leukemia cells in mice at a dose of 200 mg/kg upon intraperitoneal administration; type: functional; in short: as §1
# [4] = system: L1210; assay: Compound was tested for cytotoxic activity against L1210 leukemia in vitro; IA means inactive; type: functional, cell-based; conditions: Mus musculus
# [5] = system: P388; assay: Inhibitory activity in vivo against P388 leukemia cells in mice at a dose of 25 mg/kg upon intraperitoneal administration; type: functional, Mus musculus; in short: as §1
# [6] = Cytotoxic activity against human colon adenocarcinoma in vitro; type: functional
# [7] = system: L1210; assay: Cytotoxic activity against L1210 leukemia in vitro.; type: functional, Mus musculus
# [8] = system: P388; assay: Inhibitory activity in vivo against P388 leukemia cells in mice at a dose of 12.5 mg/kg upon intraperitoneal administration; type: functional, Mus musculus; in short: as §1
# [9] = system: Mus musculus; assay: Compound was evaluated for inhibitory activity against B-16 melanoma in mice at a dose of 25 mg/kg upon intraperitoneal administration; type: functional
# [10] = system: Mus musculus; assay: Compound was evaluated for inhibitory activity against B-16 melanoma in mice at a dose of 12.5 mg/kg upon intraperitoneal administration; type: functional
# [11] = system: Mus musculus; assay: Compound was evaluated for inhibitory activity against B-16 melanoma in mice at a dose of 6.25 mg/kg upon intraperitoneal administration; type: functional
# [12] = system: L1210; assay: Compound was tested for cytotoxic activity against L1210 leukemia in vitro.; IA means Inactive; type: functional, cell-based; conditions: Mus musculus
# [13] = system: Mus musculus; assay: Compound was evaluated for inhibitory activity in vivo against P388 leukemia cells in mice at a dose of 400 mg/kg upon intraperitoneal administration; type: functional; in short: as §1
# [14] = species: Homo sapiens; assay: Compound was tested for cytotoxic activity against human colon adenocarcinoma in vitro; IA means inactive; type: functional
# [15] = system: Mus musculus; assay: Compound was evaluated for inhibitory activity in vivo against P388 leukemia cells in mice at a dose of 1.50 mg/kg upon intraperitoneal administration; type: functional; conditions: dose 1.5 mg/kg; in short: as §1
# [16] = system: Mus musculus; assay: Compound was evaluated for inhibitory activity in vivo against P388 leukemia cells in mice at a dose of 0.75 mg/kg upon intraperitoneal administration; type: functional; in short: as §1
# [17] = system: Mus musculus; assay: Compound was evaluated for inhibitory activity in vivo against P388 leukemia cells in mice at a dose of 3.00 mg/kg upon intraperitoneal administration; type: functional; in short: as §1
# [18] = system: Mus musculus; assay: Compound was evaluated for inhibitory activity in vivo against P388 leukemia cells in mice at a dose of 3.12 mg/kg upon intraperitoneal administration; type: functional; in short: as §1
# [19] = system: Mus musculus; assay: Compound was evaluated for inhibitory activity in vivo against P388 leukemia cells in mice at a dose of 1.56 mg/kg upon intraperitoneal administration; type: functional; in short: as §1
# [20] = species: Homo sapiens; assay: Compound was tested for cytotoxic activity against human colon adenocarcinoma in vitro; IA means Inactive; type: functional
# [21] = system: Mus musculus; assay: Compound was evaluated for inhibitory activity in vivo against P388 leukemia cells in mice at a dose of 60 mg/kg upon intraperitoneal administration; type: functional; in short: as §1
# [22] = system: Mus musculus; assay: Compound was evaluated for inhibitory activity in vivo against P388 leukemia cells in mice at a dose of 120 mg/kg upon intraperitoneal administration; type: functional; in short: as §1
# [23] = system: Mus musculus; assay: Compound was evaluated for inhibitory activity in vivo against P388 leukemia cells in mice at a dose of 3.13 mg/kg upon intraperitoneal administration; type: functional; in short: as §1
# [24] = system: Mus musculus; assay: Compound was evaluated for inhibitory activity in vivo against P388 leukemia cells in mice at a dose of 6.25 mg/kg upon intraperitoneal administration; type: functional; in short: as §1
# [25] = system: Mus musculus; assay: Compound was evaluated for inhibitory activity against B-16 melanoma in mice at a dose of 1.56 mg/kg upon intraperitoneal administration; type: functional
# [26] = species: Homo sapiens; assay: Compound was tested for cytotoxic activity against human colon adenocarcinoma in vitro; type: functional
# [27] = system: Mus musculus; assay: Compound was evaluated for inhibitory activity against B-16 melanoma in mice at a dose of 3.13 mg/kg upon intraperitoneal administration; type: functional
# [28] = system: Mus musculus; assay: Compound was evaluated for inhibitory activity in vivo against P388 leukemia cells in mice at a dose of 8 mg/kg upon intraperitoneal administration; type: functional; in short: as §1
# [29] = system: Mus musculus; assay: Compound was evaluated for inhibitory activity in vivo against P388 leukemia cells in mice at a dose of 16 mg/kg upon intraperitoneal administration; type: functional; in short: as §1
# [30] = system: Mus musculus; assay: Compound was evaluated for inhibitory activity in vivo against P388 leukemia cells in mice at a dose of 2 mg/kg upon intraperitoneal administration; type: functional; in short: as §1
# [31] = system: Mus musculus; assay: Compound was evaluated for inhibitory activity in vivo against P388 leukemia cells in mice at a dose of 4 mg/kg upon intraperitoneal administration; type: functional; in short: as §1
SMILES,T/C [1],T/C [2],T/C [5],Cytotoxic concentration [7] [µM],T/C [8],further results
COc1ccc2c3c(cccc13)C(=O)N(CCN(C)C)C2=O,109,117,–,–,–,T/C [3]: 133; Cytotoxic concentration [4]: inactive
CCN(CC)CCN1C(=O)c2cc([N+](=O)[O-])cc3cc([N+](=O)[O-])cc(c23)C1=O.Cl,215,–,207,0.347,141,Cytotoxic concentration [6]: 820 nM
Cl.O=C1c2cc([N+](=O)[O-])cc3cc([N+](=O)[O-])cc(c23)C(=O)N1CCN1CCCCC1,247,–,181,0.287,138,Cytotoxic concentration [6]: 539 nM; T/C [9]: 156; T/C [10]: 133; T/C [11]: 114
CN(C)CCN1C(=O)c2cccc3c(O)ccc(c23)C1=O.I,–,107,–,–,–,Cytotoxic concentration [12]: inactive; T/C [3]: 112; T/C [13]: 120
CN(C)CCN1C(=O)c2cccc3cc(O)cc(c23)C1=O,–,115,–,1.64,–,Cytotoxic concentration [14]: inactive; T/C [3]: 142
CN(C)CCN1C(=O)c2cc([N+](=O)[O-])cc3cc([N+](=O)[O-])cc(c23)C1=O.Cl,–,–,–,0.0361,–,T/C [15]: 167; Cytotoxic concentration [6]: 41.3 nM; T/C [16]: 159; T/C [17]: 169; T/C [18]: 167; T/C [19]: 155
Cl.O=C1c2cc([N+](=O)[O-])cc3cc([N+](=O)[O-])cc(c23)C(=O)N1CCN1CCOCC1,147,–,131,1.13,112,Cytotoxic concentration [6]: 722 nM
CN(C)CCN1C(=O)c2ccc(Cl)c3c(Cl)ccc(c23)C1=O,–,–,107,0.699,–,–
O=C1OCCN1CCN1C(=O)c2cc([N+](=O)[O-])cc3cc([N+](=O)[O-])cc(c23)C1=O,–,–,–,2.02,–,Cytotoxic concentration [20]: inactive; T/C [21]: 109; T/C [22]: 119
Cl.O=C1c2cccc3cc([N+](=O)[O-])cc(c23)C(=O)N1CCN1CCCCC1,176,–,137,0.59,119,–
Cl.O=C1c2cccc3cc([N+](=O)[O-])cc(c23)C(=O)N1CCN1CCCC1,–,–,–,0.159,163,T/C [23]: 135; T/C [24]: 149
Cl.O=C1c2cccc3cc([N+](=O)[O-])cc(c23)C(=O)N1CCN1CCOCC1,105,183,–,–,–,Cytotoxic concentration [4]: inactive
COc1ccc2c3c(ccc(OC)c13)C(=O)N(CCN(C)C)C2=O,120,118,102,–,–,T/C [3]: 123; Cytotoxic concentration [4]: inactive
O=C1c2cccc3cc([N+](=O)[O-])cc(c23)C(=O)N1CCNCCO,–,–,163,–,151,T/C [25]: 112; Cytotoxic concentration [26]: 388 nM; T/C [9]: 216; T/C [27]: 142; T/C [10]: 219; T/C [11]: 174; T/C [24]: 137
CNCCN1C(=O)c2cccc3cc([N+](=O)[O-])cc(c23)C1=O.Cl,–,–,–,0.266,177,T/C [18]: 129; T/C [24]: 139
CN(C)CCN1C(=O)c2cccc3cccc(c23)C1=O,130,166,116,2.05,–,–
Cl.O=C1c2cccc3cccc(c23)C(=O)N1CCNCCO,120,–,102,2.05,–,–
CN(C)CCN1C(=O)c2cccc3c(Cl)ccc(c23)C1=O,121,120,105,1.01,–,–
CCN(CC)CCN1C(=O)c2cccc3cc([N+](=O)[O-])cc(c23)C1=O.Cl,–,–,149,1.37,120,–
CCNCCN1C(=O)c2cccc3cc([N+](=O)[O-])cc(c23)C1=O.Cl,–,–,162,0.7,129,T/C [24]: 123
CN(C)CCN1C(=O)c2ccc3c4c(ccc(c24)C1=O)C(=O)N(CCN(C)C)C3=O,–,–,–,–,–,T/C [18]: 116; T/C [24]: 125
Cl.O=C1c2cccc3cc([N+](=O)[O-])cc(c23)C(=O)N1CCN1CCNCC1,136,–,129,1.38,116,–
CN(C)CCN1C(=O)c2cccc3cc([N+](=O)[O-])cc(c23)C1=O.Cl,–,–,–,0.151,–,Cytotoxic concentration [26]: 106 nM; T/C [18]: 138; T/C [19]: 121; T/C [24]: 164
CN(C)CCN1C(=O)c2cc(O)cc3cc(O)cc(c23)C1=O,142,148,130,3.54,122,Cytotoxic concentration [14]: inactive; T/C [3]: 149; T/C [13]: 140
CN(C)CCN1C(=O)c2cccc3cc(N)cc(c23)C1=O [AMONAFIDE],–,–,–,–,–,T/C [28]: 144; T/C [29]: 177; T/C [30]: 135; T/C [31]: 142
CN(C)CCCN1C(=O)c2cc([N+](=O)[O-])cc3cc([N+](=O)[O-])cc(c23)C1=O.Cl,154,–,129,1.42,113,Cytotoxic concentration [6]: 1180 nM

# Reference: ChEMBL document CHEMBL1123030, “N-(Aminoalkyl)imide antineoplastic agents. Synthesis and biological activity” (J Med Chem, 1985)
